Measurements from BindingDB's records for doi:10.1021/jm960325j (Universit&#224, 1996).
pIC50: −log10 of the molar value.

Target: Translocator protein (Rattus norvegicus, UniProt P16257)
Assay: Binding affinity against peripheral benzodiazepine receptor( PBR).
Procedure, shortened: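 Rat cerebral cortex membranes washed repeatedly at 50000g in 50 mM phosphate pH 7.4, 2.3 mg tissue per sample. Filtration, scintillation counting. IC50 by log-probit analysis over six concentrations in duplicate, means of three experiments. Maximal concentration 1000 nM.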

Translocator protein, sequence (P16257 whole entry, looked up): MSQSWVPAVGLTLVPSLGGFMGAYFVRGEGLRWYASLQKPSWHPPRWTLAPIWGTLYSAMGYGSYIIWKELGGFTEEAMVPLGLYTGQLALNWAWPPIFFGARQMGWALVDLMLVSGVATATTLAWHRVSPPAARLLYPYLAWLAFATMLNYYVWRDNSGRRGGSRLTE

| pIC50 | SMILES |
| --- | --- |
| < 6.00 | CCCCCCN(CCCCCC)C(=O)Cc1c2[nH]c3ccccc3cc-2c(=O)n1-c1ccc(Cl)cc1 [2-[2-(4-Chloro-phenyl)-1-oxo-2,3-dihydro-1H-pyrrolo[3,4-b]quinolin-3-yl]-N,N-dihexyl-acetamide] |
| < 6.00 | CCCN(CCC)C(=O)Cc1c2[nH]cccc-2c(=O)n1-c1ccc(Cl)cc1 [2-[6-(4-Chloro-phenyl)-5-oxo-6,7-dihydro-5H-pyrrolo[3,4-b]pyridin-7-yl]-N,N-dipropyl-acetamide] |
| < 6.00 | CCCN(CCC)C(=O)Cc1c2[nH]c3ccccc3cc-2c(=O)n1-c1ccc(Cl)cc1 [2-[2-(4-Chloro-phenyl)-1-oxo-2,3-dihydro-1H-pyrrolo[3,4-b]quinolin-3-yl]-N,N-dipropyl-acetamide] |
| < 6.00 | O=c1c2ccc[nH]c-2cn1-c1ccc(Cl)cc1 [6-(4-Chloro-phenyl)-6,7-dihydro-pyrrolo[3,4-b]pyridin-5-one] |
